Active and inactive are the calls of the source. The rule behind the calls is not given here.

For assay [1], the system named is Mus musculus. The assay can be described thus: Antidepressant activity in mouse assessed as spontaneous locomotor activity 5 to 20 mg/kg. The class given is functional, organism-based. A digest of the protocol:
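Swiss albino mice given the forced swim doses ip 30 min before; placed individually in cages and channel crossings counted from 2 to 6 min with a multichannel activity monitor, matching the swim test observation period.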

Assay [2] concerns Mus musculus. The assay is described as follows: Antidepressant activity in Swiss albino mouse assessed as reduction in immobility time at 5 to 20 mg/kg measured for 4 mins by forced swim test. The class given is functional. More on the design: scale not given: the % may be the effect or the level left. Particulars: dose mg/kg 5-20. A digest of the protocol: (§1)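 Porsolt forced swim in male Swiss albino mice. Drugs ip (10 ml/kg; 1% Tween 80 suspension, imipramine in water) 30 min before. Cylinder 25 cm high, 10 cm diameter, 6 cm water at 23–25 °C, 6 min session; immobility scored over final 4 min. 5–10 mice/dose; one-way ANOVA with Bonferroni.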

Assay [3] addresses 5-hydroxytryptamine receptor 6 (Homo sapiens, UniProt P50406). The assay can be described thus: Displacement of [3H]-LSD from human full length cloned 5HT6 receptor expressed in human HEK293 cells by liquid scintillation counter. The format is cell-based. A digest of the protocol: (§2)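 Competition binding. 5-HT1A: rat hippocampus, [3H]-8-OH-DPAT. 5-HT2A: rat cortex, [3H]-ketanserin. D2: rat striatum, [3H]-spiperone. 5-HT6: human receptor stably in HEK293, [3H]-LSD. 5-HT7: human receptor stably in HEK293, [3H]-5-CT. Vacuum filtration on GF/B filters, ice-cold washes, scintillation counting.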
(In a radioligand displacement assay an active substance lowers the binding of a labelled ligand.)

The target in assay [4] is T1, 5-hydroxytryptamine receptor 1A (Rattus norvegicus, UniProt P19327).
T1 sequence (P19327 whole entry): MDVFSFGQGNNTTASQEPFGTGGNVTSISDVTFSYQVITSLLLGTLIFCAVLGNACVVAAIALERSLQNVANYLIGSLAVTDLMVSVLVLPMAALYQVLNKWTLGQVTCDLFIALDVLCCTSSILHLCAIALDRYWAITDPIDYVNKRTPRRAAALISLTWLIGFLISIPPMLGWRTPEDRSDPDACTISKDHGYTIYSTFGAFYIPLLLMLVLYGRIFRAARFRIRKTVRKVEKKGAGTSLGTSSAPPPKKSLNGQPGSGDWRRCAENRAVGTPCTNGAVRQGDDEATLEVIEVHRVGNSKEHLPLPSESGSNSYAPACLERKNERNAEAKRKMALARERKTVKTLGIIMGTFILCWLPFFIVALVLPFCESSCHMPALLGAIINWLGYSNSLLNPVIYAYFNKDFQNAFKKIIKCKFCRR
The assay is described as follows: Displacement of [3H]8-OH-DPAT from rat hippocampus 5-HT1A receptor by liquid scintillation counter. The class given is tissue-based. In outline: as §2

Assay [5] has as its target T2, 5-hydroxytryptamine receptor 7 (Homo sapiens, UniProt P34969). The assay is described as follows: Displacement of [3H]5-CT form human cloned 5HT7 receptor expressed in human HEK293 cells by liquid scintillation counter. The format is cell-based. In outline:
as §2

Assay [6] deals with Mus musculus. The assay can be described thus: […] activity in ip dosed Swiss albino mouse assessed as inhibition of DOI-induced head twitches administered 20 mins before DOI challenge measured for 20 mins. The class given is functional. Conditions: for ED50: read-out: ID50 (the source's name).
Assay [7] deals with 5-hydroxytryptamine receptor 2A (Rattus norvegicus, UniProt P14842). The assay is described as follows: Displacement of [3H]Ketanserin from rat cortex 5-HT2A receptor by liquid scintillation counter. In outline: as §2
Assay [8] relates to Mus musculus. The assay can be described thus: […] activity in Swiss albino mouse assessed as inhibition of apomorphine-induced climbing behavior administered 10 mins before apomorphine challenge measured for 2 mins. The format is functional. In outline:
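Male Swiss albino mice; compounds ip in 1% Tween 80 suspension, 10 min before apomorphine 3 mg/kg. Climbing time (2–4 paws on bar wall) recorded for 2 min starting 20 min after apomorphine.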

The subject of assay [9] is Rattus norvegicus. The assay is described as follows: Anxiolytic activity in Wistar rat assessed as increase in time spent in open arms at 5 mg/kg after 5 mins by plus-maze test (reference value: 7.9 +/- 1.4 %). The class given is functional.
The nature of assay [10]: Selectivity ratio of compound Ki for rat hippocampus 5-HT1A receptor to human 5HT7 receptor. The class given is tissue-based. In outline: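 Ratio of Ki values from competition binding: rat hippocampus 5-HT1A with [3H]-8-OH-DPAT versus human 5-HT7 in HEK293 with [3H]-5-CT; Ki by Cheng–Prusoff from 7–9 concentrations in triplicate.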
For assay [11], the system named is Rattus norvegicus. The assay can be described thus: Anxiolytic activity in Wistar rat assessed as increase in total distance at 2.5 mg/kg for 5 mins by general locomotor activity test. Further details: dose 2.5 mg/kg. The format is functional, organism-based.
The next assay deals with D(2) dopamine receptor (Rattus norvegicus, UniProt P61169). The assay can be described thus: Displacement of [3H]-spiperone from rat striatum dopamine D2 receptor by liquid scintillation counter. A digest of the protocol:
as §2

Assay [12] concerns Mus musculus. The assay is described as follows: Antipsychotic activity in CD1 mouse assessed as reduction in spontaneous locomotor activity measuring number of crossings at 10 to 30 mg/kg every 5 mins for 1 hr. The class given is functional, organism-based. A digest of the protocol:
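Male CD-1 mice; compound or reference ip 30 min before test plus vehicle. After 30 min habituation in individual cages, crossings counted over 1 h, recorded every 5 min; mean ± SEM; one-way ANOVA, Bonferroni.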

Assay [13] addresses T3, D(4) dopamine receptor (Homo sapiens) (UniProt P21917).
T3 sequence (whole entry): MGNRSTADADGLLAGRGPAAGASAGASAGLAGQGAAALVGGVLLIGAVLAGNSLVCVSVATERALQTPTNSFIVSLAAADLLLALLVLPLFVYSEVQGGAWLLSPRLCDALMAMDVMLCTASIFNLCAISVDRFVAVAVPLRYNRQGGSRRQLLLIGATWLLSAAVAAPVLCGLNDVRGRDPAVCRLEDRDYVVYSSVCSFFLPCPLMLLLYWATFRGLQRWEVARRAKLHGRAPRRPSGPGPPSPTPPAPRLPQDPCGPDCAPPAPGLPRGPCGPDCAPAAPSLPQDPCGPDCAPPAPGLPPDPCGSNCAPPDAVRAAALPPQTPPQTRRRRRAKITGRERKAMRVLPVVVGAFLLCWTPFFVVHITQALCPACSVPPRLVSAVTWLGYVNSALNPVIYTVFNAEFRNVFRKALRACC
The assay is described as follows: Displacement of [3H]-methylspiperone from human cloned dopamine D4 receptor expressed in HEK293 cells at 10 '-6 M by liquid scintillation counter. The class given is cell-based.

The test system of assay [14] is Mus musculus. The assay can be described thus: Antidepressant activity in Swiss albino mouse assessed as reduction in immobility time at 10 mg/kg measured for 4 mins by forced swim test. The class given is functional. In outline: as §1
The target in assay [15] is T2, 5-hydroxytryptamine receptor 7. The assay can be described thus: Antagonist activity at human cloned 5HT7 receptor expressed in human CHO cells assessed as adenylate cyclase activity by cAMP accumulation assay. The class given is functional, cell-based. In outline:
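CHO cells stably expressing human 5-HT7 receptor; intracellular cAMP (adenylate cyclase) measured, expressed as % of maximal effect of 300 nM serotonin. Compounds tested at 5 concentrations spanning 10^-4–10^-9 in antagonist mode. KB from IC50 by modified Cheng–Prusoff, KB = IC50/(1+A/EC50A), A = reference agonist concentration.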

For assay [16], the system named is Rattus norvegicus. The assay can be described thus: Anxiolytic activity in Wistar rat assessed as increase in time spent in open arms at 10 mg/kg after 5 mins by plus-maze test (reference value: 7.9 +/- 1.4 %). The class given is functional.
The test system of assay [17] is Mus musculus. The assay is described as follows: Antidepressant activity in Swiss albino mouse assessed as reduction in immobility time at 20 mg/kg measured for 4 mins by forced swim test. The format is functional. In outline: as §1
Assay [18] has as its target D(3) dopamine receptor (Homo sapiens) (UniProt P35462). The assay is described as follows: Displacement of [3H]-methylspiperone from human cloned dopamine D3 receptor expressed in HEK293 cells at 10 '-7 M by liquid scintillation counter. The format is cell-based.
Assay [19] has as its system Mus musculus. The assay can be described thus: Antipsychotic activity in CD1 mouse assessed as inhibition of MK-801-induced hyperactivity measuring number of crossings at 5 to 30 mg/kg measured every 5 mins for 1 hr. The format is functional, organism-based. A digest of the protocol:
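Male CD-1 mice; test compound ip 30 min before, MK-801 0.2 mg/kg (in water) ip 15 min before testing. After 30 min habituation, crossings counted for 60 min, recorded every 5 min. 5–10 mice/group; mean ± SEM; one-way ANOVA, Bonferroni versus vehicle + MK-801.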

Assay [20] concerns Rattus norvegicus. The assay can be described thus: Anxiolytic activity in Wistar rat assessed as increase in open arm entries at 10 mg/kg after 5 mins by plus-maze test (reference value: 23.1 +/- […]). The class given is functional.
In assay [21] the test system is Rattus norvegicus. The assay is described as follows: Anxiolytic activity in Wistar rat assessed as increase in Y ambulations at 2.5 mg/kg for 5 mins by general locomotor activity test. Further details: dose 2.5 mg/kg. The class given is functional, organism-based.
Assay [22] has as its system Rattus norvegicus. The assay can be described thus: Anxiolytic activity in Wistar rat assessed as increase in open arm entries at 2.5 mg/kg after 5 mins by plus-maze test (reference value: 23.1 +/- […]). The format is functional.
The test system of assay [23] is Rattus norvegicus. The assay can be described thus: Anxiolytic activity in Wistar rat assessed as increase in open arm entries at 5 mg/kg after 5 mins by plus-maze test (reference value: 23.1 +/- […]). The format is functional.
In assay [24] the target is T3, D(4) dopamine receptor (Homo sapiens). The assay is described as follows: Displacement of [3H]-methylspiperone from human cloned dopamine D4 receptor expressed in HEK293 cells at 10 '-7 M by liquid scintillation counter. The format is cell-based.
Assay [25] concerns Rattus norvegicus. The assay can be described thus: Anxiolytic activity in Wistar rat assessed as increase in time spent in open arms at 2.5 mg/kg after 5 mins by plus-maze test (reference value: 7.9 +/- 1.4 %). The format is functional.
In assay [26] the target is D(3) dopamine receptor (Homo sapiens) (UniProt P35462). The assay is described as follows: Displacement of [3H]-methylspiperone from human cloned dopamine D3 receptor expressed in HEK293 cells at 10 '-6 M by liquid scintillation counter. The format is cell-based.
Chain of D(3) dopamine receptor (Homo sapiens) (P35462 whole entry): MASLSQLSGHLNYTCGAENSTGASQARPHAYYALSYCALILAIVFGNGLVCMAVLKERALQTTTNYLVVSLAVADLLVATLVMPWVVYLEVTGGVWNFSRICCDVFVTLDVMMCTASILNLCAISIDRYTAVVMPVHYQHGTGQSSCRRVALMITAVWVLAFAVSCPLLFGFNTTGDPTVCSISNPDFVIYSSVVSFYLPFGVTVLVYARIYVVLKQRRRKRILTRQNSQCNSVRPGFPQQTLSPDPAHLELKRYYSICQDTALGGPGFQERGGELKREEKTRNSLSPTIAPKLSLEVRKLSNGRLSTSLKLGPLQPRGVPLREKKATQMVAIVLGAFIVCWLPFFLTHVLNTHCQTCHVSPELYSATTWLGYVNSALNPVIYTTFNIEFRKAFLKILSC

T2 sequence (P34969 whole entry): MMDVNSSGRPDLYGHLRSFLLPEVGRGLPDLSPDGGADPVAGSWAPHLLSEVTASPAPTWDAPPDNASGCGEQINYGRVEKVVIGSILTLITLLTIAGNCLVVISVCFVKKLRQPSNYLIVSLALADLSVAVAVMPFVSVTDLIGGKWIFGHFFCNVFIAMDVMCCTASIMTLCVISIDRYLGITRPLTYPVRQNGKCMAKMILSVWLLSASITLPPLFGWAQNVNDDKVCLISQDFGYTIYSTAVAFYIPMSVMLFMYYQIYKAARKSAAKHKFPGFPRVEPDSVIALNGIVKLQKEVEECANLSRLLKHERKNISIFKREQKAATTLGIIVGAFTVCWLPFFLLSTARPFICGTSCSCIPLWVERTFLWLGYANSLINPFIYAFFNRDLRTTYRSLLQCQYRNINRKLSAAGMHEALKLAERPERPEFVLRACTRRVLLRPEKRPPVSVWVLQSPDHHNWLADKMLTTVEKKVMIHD
Chain of 5-hydroxytryptamine receptor 2A (P14842 whole entry): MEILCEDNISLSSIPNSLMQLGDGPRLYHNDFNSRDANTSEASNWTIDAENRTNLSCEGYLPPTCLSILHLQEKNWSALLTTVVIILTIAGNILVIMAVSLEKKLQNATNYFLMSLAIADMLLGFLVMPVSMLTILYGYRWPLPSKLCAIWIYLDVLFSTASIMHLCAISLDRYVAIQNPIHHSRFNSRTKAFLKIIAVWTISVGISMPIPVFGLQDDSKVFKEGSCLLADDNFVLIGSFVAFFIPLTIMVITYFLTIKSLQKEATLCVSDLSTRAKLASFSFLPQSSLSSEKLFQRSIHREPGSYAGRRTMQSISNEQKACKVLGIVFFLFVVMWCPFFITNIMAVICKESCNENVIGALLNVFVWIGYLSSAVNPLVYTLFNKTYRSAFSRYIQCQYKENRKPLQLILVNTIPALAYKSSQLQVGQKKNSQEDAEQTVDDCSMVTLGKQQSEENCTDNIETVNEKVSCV
Chain of 5-hydroxytryptamine receptor 6 (P50406 whole entry): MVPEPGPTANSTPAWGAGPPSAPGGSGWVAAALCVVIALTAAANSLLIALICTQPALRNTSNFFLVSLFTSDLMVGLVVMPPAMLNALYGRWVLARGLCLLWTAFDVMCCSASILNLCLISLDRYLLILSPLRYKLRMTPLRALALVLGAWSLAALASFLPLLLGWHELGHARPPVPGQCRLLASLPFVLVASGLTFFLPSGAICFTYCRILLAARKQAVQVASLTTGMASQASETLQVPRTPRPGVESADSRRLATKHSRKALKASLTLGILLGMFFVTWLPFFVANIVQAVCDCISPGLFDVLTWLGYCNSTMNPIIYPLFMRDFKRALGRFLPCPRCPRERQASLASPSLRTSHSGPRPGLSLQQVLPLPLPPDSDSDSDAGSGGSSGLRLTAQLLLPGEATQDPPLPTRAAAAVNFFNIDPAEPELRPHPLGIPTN
Chain of D(2) dopamine receptor (P61169 whole entry): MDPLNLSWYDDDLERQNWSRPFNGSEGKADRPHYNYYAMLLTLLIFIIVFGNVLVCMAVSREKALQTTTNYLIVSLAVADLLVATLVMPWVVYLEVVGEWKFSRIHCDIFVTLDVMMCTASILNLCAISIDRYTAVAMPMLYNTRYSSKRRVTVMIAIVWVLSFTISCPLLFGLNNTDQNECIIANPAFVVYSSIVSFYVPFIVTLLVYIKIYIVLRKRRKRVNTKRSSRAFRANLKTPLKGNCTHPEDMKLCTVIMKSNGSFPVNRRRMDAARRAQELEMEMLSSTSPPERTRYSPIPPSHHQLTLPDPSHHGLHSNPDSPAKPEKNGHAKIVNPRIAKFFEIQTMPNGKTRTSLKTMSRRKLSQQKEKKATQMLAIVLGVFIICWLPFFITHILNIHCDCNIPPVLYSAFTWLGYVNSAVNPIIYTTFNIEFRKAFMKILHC

Take `Cl.O=S(=O)(NCCCCN1CCN(c2cccc(Cl)c2)CC1)c1cnc2ccc(Cl)cc2c1`: the outcome in the assay on Mus musculus [1] was inactive. The Activity in the assay with Mus musculus [2] stood at 44%. Besides, the Ki (as a rule, the equilibrium dissociation constant of an inhibitor or competing ligand from its target) is 0.155 µM in assay [3], 0.208 µM in assay [4], 0.088 µM in assay [5] and 0.056 µM in assay [7]. The inhibition (commonly the relative decrease from the control value, in per cent) in the assay on Mus musculus [6] is “Dose-dependent effect”. Further, the ED50 in the assay with Mus musculus [6] stood at 4.75 mg/kg.

As to `Cl.O=S(=O)(c1cncc2ccccc12)N1CCC(CCN2CCN(c3ccc(Cl)cc3)CC2)CC1`, the inhibition entry in the assay with Mus musculus [8] was “Dose-dependent effect”; in assay [13], 98%; in [18] it was 67%; in the assay with Mus musculus [6], “Dose-dependent effect”; in [24] it was 70%; in assay [26], 93%. The ED50 in the assay on Mus musculus [8] (read-out: ID50 (the source's name)) was determined as 25.5 mg/kg; with Mus musculus [6], 20.3 mg/kg. For the same molecule, the Activity came to 19.4% in the assay with Rattus norvegicus [9]; 29.3% in the assay on Rattus norvegicus [16]; 40.3% in the assay with Rattus norvegicus [20]; 36.4% in the assay with Rattus norvegicus [22]; 32.9% with Rattus norvegicus [23]; 25% in the assay on Rattus norvegicus [25]. Besides, the Ratio Ki in [10] is 68. Besides, the result in the assay with Rattus norvegicus [11], with Mus musculus [14], in the assay with Mus musculus [17] and in the assay on Rattus norvegicus [21] was Active. For the same molecule, the Ki on D(2) dopamine receptor came to 0.06 µM; in assay [3], 16.7 µM; in assay [4], 3.21 µM; in assay [5], 0.047 µM; in [7], 0.059 µM. In the assay with Mus musculus [12], the outcome was inactive. The antagonist dissociation constant (Kb) (as a rule, the affinity of an antagonist, worked out from how it opposes an agonist) in [15] amounted to 0.09 µM. Further, the inhibition result in the assay with Mus musculus [19] is “Active”.

The values are drawn from ChEMBL document CHEMBL1949570, “Quinoline- and isoquinoline-sulfonamide derivatives of LCAP as potent CNS multi-receptor-5-HT1A/5-HT2A/5-HT7 and D2/D3/D4-agents: the synthesis and pharmacological evaluation” (Bioorg Med Chem, 2012).
